The nature of data set [1]: melting temperature; fluorescence melt of hairpins on a sequencing array, two-state fit, raised by 9.35 °C to match UV melts. The following applies: sodium 0.088 M. An outline of the steps:
(§1)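 Melting temperature and folding enthalpy were derived from bootstrapped two-state fits. The fitted temperatures were raised by 9.35 °C to agree with UV melts, and four replicates were combined by inverse variance. The underlying data were Cy3 fluorescence images of library hairpins, with annealed Cy3 and quencher oligos, on a sequenced MiSeq flow cell in 50 mM Na-HEPES pH 8.0, 25 mM NaCl, taken in 2.5 °C steps up to 60 °C, normalised to pre-quench Cy3 and to control constructs.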

The nature of data set [2]: folding enthalpy; higher = less favourable; fluorescence melt of hairpins on a sequencing array, two-state fit. The following applies: sodium 0.088 M. Summed up: as §1

With GATCAACCATTTGATC ((((((....)))))), the Tm in data set [1] was 42.3 °C. For the same sequence, the folding enthalpy in data set [2] is -32.8 kcal/mol.
As to GATCAACCCTTTGATC ((((((....)))))), the Tm in data set [1] amounted to 46.1 °C. For the same sequence, the folding enthalpy in data set [2] is -39.2 kcal/mol.
Taken in the same sequence, the figures for GATCAACCTATTGATC ((((((....)))))) were 41.5 °C and -29 kcal/mol.
Taken in the same sequence, the figures for GATCAACGAAAGTTAATC (((.(((....))).))) were 27.8 °C and -11.7 kcal/mol.
On to GATCAACGAAAGTTATC (((.(((....)))))), for which the Tm in data set [1] came out at 25.4 °C. Besides, the folding enthalpy in data set [2] is -9.84 kcal/mol.
Taken in the same sequence, the figures for GATCAACGCGTTGATC ((((((....)))))) were 59.5 °C and -54.2 kcal/mol.
Taken in the same sequence, the figures for GATCAACGGATTGATC ((((((....)))))) were 39.5 °C and -28 kcal/mol.
The matching figures for GATCAACGTTTGATC ((((((...)))))): 40.1 °C and -26.1 kcal/mol.
As for GATCAACTGCTTGATC ((((((....)))))), the Tm in data set [1] worked out at 44 °C. In addition, the folding enthalpy in data set [2] is -31.5 kcal/mol.
Taken in the same sequence, the figures for GATCAACTTTTTGATC ((((((....)))))) were 43.3 °C and -37.8 kcal/mol.
For the sequence GATCAAGATTTTGATC ((((((....)))))), the Tm in data set [1] is 44.5 °C. Besides, in data set [2], the folding enthalpy was -28.5 kcal/mol.
The matching figures for GATCAAGCCTTGATC ((((((...)))))): 44.1 °C and -26.1 kcal/mol.
The matching figures for GATCAAGCCTTTGATC ((((((....)))))): 49.2 °C and -40.7 kcal/mol.
The matching figures for GATCAAGCGATTGATC ((((((....)))))): 48 °C and -39.6 kcal/mol.
For GATCAAGCTCTTGATC ((((((....)))))), in data set [1], the Tm is 48.3 °C. In addition, the folding enthalpy in data set [2] was -38.9 kcal/mol.
Turning to GATCAAGGATTTGATC ((((((....)))))), the Tm in data set [1] was found to be 49.1 °C. Further, in data set [2], the folding enthalpy is -29.8 kcal/mol.
The matching figures for GATCAAGGTCTTGATC ((((((....)))))): 48.6 °C and -37.5 kcal/mol.
The matching figures for GATCAAGTCCTTGATC ((((((....)))))): 49.7 °C and -38.2 kcal/mol.
Taken in the same sequence, the figures for GATCAAGTGTTGATC ((((((...)))))) were 40.9 °C and -32 kcal/mol.
For GATCAAGTGTTTGATC ((((((....)))))), the Tm in data set [1] stood at 43.5 °C. Besides, the folding enthalpy in data set [2] was -31.8 kcal/mol.
The matching figures for GATCAAGTTATTGATC ((((((....)))))): 49.8 °C and -35.8 kcal/mol.
The matching figures for GATCAAGTTTTGATC ((((((...)))))): 45.4 °C and -29.4 kcal/mol.
The matching figures for GATCAATAACTTGATC ((((((....)))))): 39.4 °C and -31.6 kcal/mol.
On to GATCAATAGCTTGATC ((((((....)))))), for which, in data set [1], the Tm was 40.5 °C. The folding enthalpy in data set [2] was -29.6 kcal/mol.
Taken in the same sequence, the figures for GATCAATCAATTGATC ((((((....)))))) were 45 °C and -36 kcal/mol.
The matching figures for GATCAATCCGTTGATC ((((((....)))))): 47 °C and -32.5 kcal/mol.
The matching figures for GATCAATCTTTTGATC ((((((....)))))): 46.5 °C and -34.1 kcal/mol.
In the case of GATCAATGATTTGATC ((((((....)))))), the Tm in data set [1] stood at 44.8 °C. Further, the folding enthalpy in data set [2] was -32.7 kcal/mol.
Taken in the same sequence, the figures for GATCAATGCGTTGATC ((((((....)))))) were 50.9 °C and -45.6 kcal/mol.
The matching figures for GATCAATGCTTGATC ((((((...)))))): 43.2 °C and -28.5 kcal/mol.
With GATCAATGCTTTGATC ((((((....)))))), the Tm in data set [1] came to 47.5 °C. Further, in data set [2], the folding enthalpy is -39.7 kcal/mol.
The matching figures for GATCAATGTATTGATC ((((((....)))))): 51 °C and -41.1 kcal/mol.
Taken in the same sequence, the figures for GATCAATTGTTTGATC ((((((....)))))) were 46.1 °C and -35.9 kcal/mol.
For GATCACAAGGTGATC ((((((...)))))), the Tm in data set [1] came out at 58.4 °C. The folding enthalpy in data set [2] was -38.4 kcal/mol.
Taken in the same sequence, the figures for GATCACACAGGTGATC ((((((....)))))) were 54.5 °C and -44.3 kcal/mol.
Taken in the same sequence, the figures for GATCACACATGTGATC ((((((....)))))) were 57.9 °C and -38.1 kcal/mol.
Consider GATCACACCTGTGATC ((((((....)))))), for which the Tm in data set [1] was 57.2 °C. Further, the folding enthalpy in data set [2] was -47.3 kcal/mol.
For GATCACACGAAAGTGATC (((..(((....)))))), the Tm in data set [1] came out at 48.8 °C. Moreover, the folding enthalpy in data set [2] is -34.3 kcal/mol.

The record behind these values is the array DNA melting data of Ke et al. (doi:10.1101/2024.01.08.574731).
